Screens (PubChem BioAssay)
A selection: hits, their analogues and other compounds. The true share with any hit is near 2.2%.
C8 TRAIL sens – sensitizes caspase-8 expressing cells to TRAIL. hit rate 1% among 360,000. inhibition (viability loss, TRAIL sensitization), % at 10 µM. NB7+C8 cells + TRAIL, ATPlite viability luminescence;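 active = compounds causing at least 50% loss of cell viability in the single-dose screen, relative to plate controls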
Wee1 stabilizer – blocks degradation of human Wee1 kinase. P30291. HeLa Luc-Wee1K328M stability, luciferase luminescence; 100% = proteasome inhibitor MG132 effect. reporter increase, % at 5 µM. hit rate 1.2% among 220,000;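 active = activation above the mean of all tested compounds plus 3 SD, set per screening run, cut at about 8.8% in these data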;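 also: cells exposed to compound for 20 h before luminescence read; 0% = DMSO alone and 100% = MG132 at 30 µM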
FLuc stim CS – firefly luciferase counter-screen for stimulation assays; P08659; ATPlite luciferase biochemical, luminescence, 10 min; 0 = ATP-free wells, 1 = DMSO control; activation factor at 10 µM; 200,000 tested, under 10 active;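 active = luciferase activation factor, scaled between plate controls, of at least 2 with compound at 10 µM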
Target sequence (P08659 whole entry, looked up): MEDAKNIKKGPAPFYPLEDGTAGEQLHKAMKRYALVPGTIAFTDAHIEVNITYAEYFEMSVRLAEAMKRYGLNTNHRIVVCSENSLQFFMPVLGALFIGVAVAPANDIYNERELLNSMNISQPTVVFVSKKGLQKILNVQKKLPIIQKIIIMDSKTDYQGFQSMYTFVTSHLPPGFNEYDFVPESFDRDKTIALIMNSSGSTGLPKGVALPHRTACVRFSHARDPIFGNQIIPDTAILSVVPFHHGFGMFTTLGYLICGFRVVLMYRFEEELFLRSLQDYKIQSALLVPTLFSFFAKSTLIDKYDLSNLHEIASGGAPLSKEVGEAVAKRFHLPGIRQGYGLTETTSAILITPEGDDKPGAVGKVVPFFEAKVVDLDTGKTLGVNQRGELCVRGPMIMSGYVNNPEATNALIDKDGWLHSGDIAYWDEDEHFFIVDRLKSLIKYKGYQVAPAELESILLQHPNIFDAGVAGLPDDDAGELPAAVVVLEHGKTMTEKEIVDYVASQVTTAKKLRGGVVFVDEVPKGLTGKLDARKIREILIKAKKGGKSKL
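Assay system: Luciferase/luciferin detection reagent, cell-free biochemical luciferase assay / Read-out: luciferase activation / Benchmarks: No-ATP low control, compound-free enzyme-plus-ATP high control / Medium: PBS buffer for ATP / Detection: luminescence measurement of luciferase light output / Schedule: 10 min at ambient temperature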
FLuc inhib CS – inhibits firefly luciferase, flagging false hits in luciferase inhibition screens | inhibition, % at 10 µM | hit rate 1.5% among 200,000 | ATPLite firefly luciferase biochemical luminescence, 10 min;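 active = inhibition above about 50% when tested at 10 µM, limit read from the data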
PPC-1+TRAIL kill – compounds killing PPC-1 cancer cells with TRAIL present (potentiator screen, no TRAIL-free arm); PPC-1 cells + TRAIL, ATPLite viability luminescence; cell killing (% activity), % at 4 µM or 5 µM; hit rate 0.41% among 220,000; AID 1443;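 active = cell killing above 50% in the first pass at 4 µM, then a duplicate retest at 5 µM averaging 50% or more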;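 also: plate controls were cells with TRAIL plus DMSO for no effect and medium-only wells lacking cells for full effect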
PKD1 inh – blocks activity of human protein kinase D1 | Q15139 | hit rate 0.056% among 200,000 | PKD1 kinase fluorescence polarization assay | AID 797 | inhibition, % (no concentration beside the values); in the data active = inhibition above about 50%
The depositor's hits bear a star; . = not tested or not shown.

SMILES	C8 TRAIL sens	Wee1 stabilizer	FLuc stim CS	FLuc inhib CS	PPC-1+TRAIL kill	PKD1 inh
CC1CN(c2ncnc3c2cnn3-c2ccc(Cl)cc2)CC(C)O1 (configuration not stated)	12	0	0.8	16	35	7
CCc1cc(C(=O)COc2ccc(F)cc2)c(O)cc1O	0	2	1	-1	9	-1
O=c1[nH]c(CSc2nc3ccccc3s2)nc2cc(Cl)ccc12	.	0	.	.	0	.
O=C(Nc1ccnn1C1CCN(C(=O)c2cc(Cl)ccc2F)CC1)C1CCOC1 (configuration not stated)	2	.	.	.	.	.
O=C(CCCn1c(=O)[nH]c2ccsc2c1=O)N1CCN(c2ccccn2)CC1	-6	11*	1.1	-6	-18	-10
CC(=O)Nc1ccc(N2CCCC2)cc1	-10	0	1	0	24	0
Cc1ccc(Nc2nnc(SCC(=O)Nc3ccccc3[N+](=O)[O-])s2)cc1	9	-1	0.9	12	24	-3
CCn1cc(CN2CCCC(C(=O)Nc3cccc(-c4cc5ccccc5[nH]4)c3)C2)cn1 (configuration not stated)	-7	.	.	.	.	.
CCOc1ccc(N(CC(=O)NC2CCCCC2)C(=O)CCC(=O)Nc2nc(C)cs2)cc1	-12	.	.	.	.	.
O=C(c1ccc(-c2ccc([N+](=O)[O-])cc2Cl)o1)N1CCOCC1	-6	11*	0.9	14	6	10
O=C(NCc1cccnc1)C(=O)NCC1OCCN1S(=O)(=O)c1ccc(F)cc1 (configuration not stated)	0	9.2*	1.1	-10	3	1
CCC(CC)CN1CCC(CN2C(=S)NC[C@@H]2[C@@H](C)CC)CC1	11	.	.	.	.	.
O=C(CCl)Nc1cccc(Oc2ccccc2)c1	87*	-2	0.9	12	5	-5
O=C1Nc2ccccc2N(O)N1c1ccc(S(=O)(=O)N2CCCCCC2)cc1	2	9.7*	1	0	6	-3
Cc1ccc(C2=NS(=O)(=O)N(C)C(C(=O)NCc3ccccn3)=C2)cc1	-21	.	.	.	.	.
Cc1ccnc(NC(=O)c2ccccc2NC(=O)c2ccccc2)c1	31	.	.	.	.	.
O=C1/C(=C\c2ccc(Cl)c(Cl)c2)CN(C(=O)CCN2CCOCC2)C/C1=C/c1ccc(Cl)c(Cl)c1	93*	.	.	.	.	.
CCOc1ccc(CCNC(=O)COC(=O)c2ccc(OC(C)C)cc2)cc1OCC	-8	.	.	.	.	.
Cc1ccc(Cl)cc1NC(=O)Nn1cnnc1	-12	.	.	.	.	.
O=C(c1cc(Cl)ccc1F)N1CCCC(Nc2ccc3c(c2)OCCO3)C1 (configuration not stated)	-5	.	.	.	.	.
CCOC(=O)c1[nH]c2ccccc2c1NC(=S)Nc1cccc(C)c1	4	9.3*	1.1	-9	-11	-15
COc1cccc(C(C(=O)NC2CCCC2)N2CCN(c3cc(C)ccc3C)CC2)c1OC (configuration not stated)	-10	.	.	.	.	.
CCOC(=O)Cn1c(O)c(N=NC(=O)OC)c2ccccc21	-1	0	.	.	-5	.
COc1ccc(OC)c(N(CCN2C(=O)c3ccccc3C2=O)C(=O)CCl)c1	94*	.	.	.	.	.
COCCCN1C(=O)/C(=C/c2ccc(CNS(=O)(=O)c3ccccc3)o2)C(C(=O)OC)=C1C	-15	1	1.1	-6	8	-2
SMILES	C8 TRAIL sens	Wee1 stabilizer	FLuc stim CS	FLuc inhib CS	PPC-1+TRAIL kill	PKD1 inh
C(=N\Nc1nncc2ccccc12)/c1ccccn1	81*	.	.	.	.	.
CC(CCc1ccccc1)NC(=O)CN1CCSc2ccccc21 (configuration not stated)	5	-2	1	2	14	-2
COc1ccc(OC)c2c1sc(=NC(=O)c1ccco1)n2C	4	0	1.1	-7	6	-7
Cc1ccc(C)c(C(=O)O/N=C(\N)c2ccc(Br)cc2)c1	78*	0	1	3	-17	-6
COC(=O)Cn1c(=O)sc2ccccc21	-18	10*	1	-2	-23	-2
Cc1oc(-c2ccccc2F)nc1CS(=O)(=O)CC(=O)NCc1ccco1	-2	9.2*	1.1	-7	2	-1
CC(C)n1cnc2cc(NCc3ccco3)ccc21	-4	0	0.4	58*	12	11
Cc1cccc(NCc2nc3ccccc3n2C)c1	-9	3	0.8	18	22	-1
Cc1ccc(CN2CCCC(CO)(Cc3ccccc3C)C2)s1 (configuration not stated)	3	8.9*	1	-4	16	-6
CCn1c(COc2ccc(OC)cc2)nc2ccccc21	30	8.8*	0.7	26	12	-3
Cc1cccc(S(=O)(=O)Nc2cc(Cl)ccc2N2CCOCC2)c1	-2	.	.	.	.	.
CSCCC(NC(=O)COc1cccc2ccccc12)C(=O)O (configuration not stated)	6	1	.	.	-8	.
Cc1ccc(Nc2nnc(SCC(=O)Nc3cccnc3Cl)s2)cc1C	42	6	0.4	63*	29	8
COc1ccc(-c2nn(-c3ccccc3)cc2/C=N/NC(=O)c2ccc(Br)o2)cc1	69*	3	1	-4	15	-1
CCN(Cc1ccccc1)S(=O)(=O)c1ccc(C(=O)N(CCCN(C)C)c2nc3cc(C)cc(C)c3s2)cc1	75*	.	.	.	.	.
N#CC1=C(SCC(=O)c2ccccc2)NC2=C(C(=O)CCC2)C1c1ccco1 (configuration not stated)	11	9.8*	1	2	22	5
COc1cc(C2CC(c3cccs3)=NN2C(=O)CCl)ccc1OC(F)F (configuration not stated)	95*	.	.	.	.	.
Fc1cccc(/C=N/Nc2nncc3ccccc23)c1	84*	.	.	.	.	.
O=C(N1CCN(c2ccccn2)CC1)C(Cl)(Cl)Cl	13	1	1	0	31	16
CS(=O)(=O)NCCn1ccc2ccccc21	1	-1	1.1	-5	3	0
CC(C)Cc1nc2oc3c(Cl)ncnc3c2c2c1CCCC2	67*	2	.	.	3	.
CCN(CC)S(=O)(=O)c1ccc(NC(=O)Cn2c(=O)sc3ccccc32)cc1	-20	9.2*	1	3	0	-2
Cc1ccnc(NC(=S)NC(=O)c2cccs2)c1	89*	8	0.1	87*	61*	1
CC(/C=N/NC(=O)c1nn(C)c(C)c1Br)=C\c1ccccc1	57*	4	0.2	80*	54*	1
Cc1cn2nc(N)c3ccccc3c2n1	17	6	1	0	18	15
CCc1nc2oc3ccccc3c(=O)c2cc1C(=O)OC	15	.	.	.	.	.
Cc1nc(-c2nc(-c3c(C(=O)NNC(=O)Nc4ccccc4)noc3C)cs2)cs1	-5	-3	.	.	-8	.
CC(=O)NCc1ccc(-c2nc3ccccc3s2)cc1	39	5	0.4	64*	32	-6
CN1CCN(C(=O)c2ccccc2NC(=O)Cc2ccccc2)CC1	-13	10*	1	-2	2	-6
